pIC50: −log10 of the molar value. Converted amounts (≈) assume the structure as drawn. The source made the active and inactive calls. The rule behind the calls is not given here.
Assays:
[1] = system: Candida albicans; assay: Antimicrobial activity against Candida albicans at 2.5 ug/mL by agar diffusion method; assay type: functional; conditions: read-out: IZ
[2] = system: Bacillus subtilis; assay: Antimicrobial activity against Bacillus subtilis at 1.25 ug/mL by agar diffusion method; assay type: functional; conditions: read-out: IZ
[3] = system: Pseudomonas aeruginosa; assay: Antimicrobial activity against Pseudomonas aeruginosa at 5 ug/mL by agar diffusion method; assay type: functional; conditions: read-out: IZ
[4] = system: Pseudomonas aeruginosa; assay: Antimicrobial activity against Pseudomonas aeruginosa at 2.5 ug/mL by agar diffusion method; assay type: functional; conditions: read-out: IZ
[5] = system: Radical scavenging activity; assay: Antioxidant activity assessed as DPPH free radical scavenging activity by measuring reduction in DPPH absorbance by ELISA relative to untreated control; assay type: functional; set-up: concentration or dose not given beside the values
Outline: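 Test compounds dissolved in DMSO, ascorbic acid standard in water, both serially diluted. 10 µl sample added to 90 µl of 100 µM DPPH in methanol and kept in the dark at 37 °C for 30 min. Absorbance read at 515 nm. Blank is DMSO plus DPPH. % reduction = (A_B − A_A)/A_B × 100. Run in triplicate.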

[6] = system: Penicillium italicum; assay: Antimicrobial activity against Penicillium italicum by agar diffusion method; assay type: functional
Outline: (§1)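 Agar diffusion on plates against bacteria and fungi. MIC taken as the lowest concentration giving no visible growth on the plate.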

[7] = system: Penicillium italicum; assay: Antimicrobial activity against Penicillium italicum at 5 ug/mL by agar diffusion method; assay type: functional; conditions: read-out: IZ
[8] = system: Syncephalastrum racemosum; assay: Antimicrobial activity against Syncephalastrum racemosum at 1.25 ug/mL by agar diffusion method; assay type: functional; conditions: read-out: IZ
[9] = system: Escherichia coli; assay: Antimicrobial activity against Escherichia coli at 1.25 ug/mL by agar diffusion method; assay type: functional; conditions: read-out: IZ
[10] = system: Aspergillus fumigatus; assay: Antimicrobial activity against Aspergillus fumigatus at 2.5 ug/mL by agar diffusion method; assay type: functional; conditions: read-out: IZ
[11] = system: Candida albicans; assay: Antimicrobial activity against Candida albicans at 1.25 ug/mL by agar diffusion method; assay type: functional; conditions: read-out: IZ
[12] = system: Staphylococcus aureus; assay: Antimicrobial activity against Staphylococcus aureus at 1.25 ug/mL by agar diffusion method; assay type: functional; conditions: read-out: IZ
[13] = system: Penicillium italicum; assay: Antimicrobial activity against Penicillium italicum at 1.25 ug/mL by agar diffusion method; assay type: functional; conditions: read-out: IZ
[14] = system: Escherichia coli; assay: Antimicrobial activity against Escherichia coli at 2.5 ug/mL by agar diffusion method; assay type: functional; conditions: read-out: IZ
[15] = system: Staphylococcus aureus; assay: Antimicrobial activity against Staphylococcus aureus at 5 ug/mL by agar diffusion method; assay type: functional; conditions: read-out: IZ
[16] = target: DNA topoisomerase 2-alpha (Mus musculus) (UniProt Q01320); assay: Inhibition of topoisomerase 2 from mouse P388 cells assessed as relaxation of pBR322 DNA by agarose gel electrophoresis relative to etoposide; assay type: cell-based
Outline: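 Topoisomerase II purified from P388 cells. One unit relaxes 0.125 µg supercoiled pBR322 DNA, incubated with or without inhibitor at 30 °C for 1 h in 50 mM Tris-HCl pH 8.0, 100 mM KCl, 10 mM MgCl2, 0.5 mM DTT, 1 mM ATP and 30 µg/ml BSA. Products run on 0.7% agarose in TBE, stained with ethidium bromide and imaged under UV.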

[17] = system: Staphylococcus aureus; assay: Antimicrobial activity against Staphylococcus aureus at 2.5 ug/mL by agar diffusion method; assay type: functional; conditions: read-out: IZ
[18] = system: Syncephalastrum racemosum; assay: Antimicrobial activity against Syncephalastrum racemosum at 5 ug/mL by agar diffusion method; assay type: functional; conditions: read-out: IZ
[19] = system: Candida albicans; assay: Antimicrobial activity against Candida albicans at 5 ug/mL by agar diffusion method; assay type: functional; conditions: read-out: IZ
[20] = system: Penicillium italicum; assay: Antimicrobial activity against Penicillium italicum at 2.5 ug/mL by agar diffusion method; assay type: functional; conditions: read-out: IZ
[21] = system: MC-38; assay: Antitumor activity against mouse Colon 38 cells implanted in iv dosed C57BL/6 mouse administered as single dose; assay type: functional, organism-based
Outline: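 Female C57BL/6 mice, 6 weeks old, given about 30 mg Colon 38 tumor tissue s.c. in the flank. Randomized into groups of n = 5 when tumors reached about 300 mm3 (day 1). Compound in 5% glucose given as a single iv tail-vein dose on day 1; controls received 5% glucose. Tumor volume = (length × width²)/2 and body weight tracked.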

[22] = system: Aspergillus fumigatus; assay: Antimicrobial activity against Aspergillus fumigatus at 1.25 ug/mL by agar diffusion method; assay type: functional; conditions: read-out: IZ
[23] = system: Syncephalastrum racemosum; assay: Antimicrobial activity against Syncephalastrum racemosum at 2.5 ug/mL by agar diffusion method; assay type: functional; conditions: read-out: IZ
[24] = Antioxidant activity assessed as inhibition of peroxynitrite-mediated 3-nitrotyrosine formation by HPLC; assay type: functional
Outline: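 Tyrosine and peroxynitrite, each 100 µM, reacted with compound at 0–300 µM in 100 mM phosphate buffer pH 7.4 at 37 °C for 15 min. Peroxynitrite made from acidified H2O2 plus KNO2, quenched with NaOH, and kept on ice no longer than 30 min before use.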

[25] = system: Bacillus subtilis; assay: Antimicrobial activity against Bacillus subtilis by agar diffusion method; assay type: functional; outline: as §1
[26] = target: T1, DNA topoisomerase 1 (Homo sapiens) (UniProt P11387); assay: Inhibition of topoisomerase 1 relative to etoposide
T1 sequence (whole entry): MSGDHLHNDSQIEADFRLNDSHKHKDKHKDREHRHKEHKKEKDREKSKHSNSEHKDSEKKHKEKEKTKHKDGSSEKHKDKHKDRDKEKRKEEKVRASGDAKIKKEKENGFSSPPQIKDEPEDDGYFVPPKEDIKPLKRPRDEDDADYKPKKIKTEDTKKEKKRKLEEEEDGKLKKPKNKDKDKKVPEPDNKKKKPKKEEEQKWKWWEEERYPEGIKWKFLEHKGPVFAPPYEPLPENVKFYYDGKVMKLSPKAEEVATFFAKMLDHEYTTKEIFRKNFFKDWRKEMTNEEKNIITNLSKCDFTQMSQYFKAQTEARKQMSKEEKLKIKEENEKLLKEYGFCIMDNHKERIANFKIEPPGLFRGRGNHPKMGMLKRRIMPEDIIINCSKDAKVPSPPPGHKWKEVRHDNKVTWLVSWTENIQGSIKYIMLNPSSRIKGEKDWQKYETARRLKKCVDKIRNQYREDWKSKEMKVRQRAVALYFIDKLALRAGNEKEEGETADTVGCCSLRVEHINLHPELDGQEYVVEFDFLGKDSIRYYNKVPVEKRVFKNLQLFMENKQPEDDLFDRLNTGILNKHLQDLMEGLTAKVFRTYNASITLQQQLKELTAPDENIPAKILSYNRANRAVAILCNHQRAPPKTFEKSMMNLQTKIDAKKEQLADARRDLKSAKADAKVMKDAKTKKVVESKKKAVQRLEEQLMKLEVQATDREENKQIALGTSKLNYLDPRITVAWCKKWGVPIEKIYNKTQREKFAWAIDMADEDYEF

[27] = system: Aspergillus fumigatus; assay: Antimicrobial activity against Aspergillus fumigatus by agar diffusion method; assay type: functional; outline: as §1
[28] = system: Staphylococcus aureus; assay: Antimicrobial activity against Staphylococcus aureus by agar diffusion method; assay type: functional; outline: as §1
[29] = system: Candida albicans; assay: Antimicrobial activity against Candida albicans by agar diffusion method; assay type: functional; outline: as §1
[30] = system: Measles morbillivirus; assay: Antiviral activity against Measles virus infected in intracranially dosed hamster assessed as inhibition of subacute sclerosing panencephalitis; assay type: functional
Outline: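 Hamsters under ether anesthesia injected intracranially, into the subarachnoid space at 2 mm depth, at 5, 10 and 20 mg/kg/day for 10 days. Four animals per group sacrificed on days 1–20. Brains homogenized in PBS and centrifuged, supernatant deproteinized with ethanol, then MIC in brain tissue determined by HPLC and bioassay.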

[31] = system: Hepatitis C virus; assay: Antiviral activity against HCV by cell based replicon assay; assay type: functional, Hepacivirus hominis
Outline: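 HCV replicon cells plated at 1×10^4 per well. Next day incubated at 37 °C with serially diluted compound in DMEM with 2% FBS and 0.5% DMSO. HCV RNA copy number measured by quantitative RT-PCR on total cellular RNA. Each point is the average of five replicates. Cytotoxicity measured by MTS in parallel.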

[32] = system: Pseudomonas aeruginosa; assay: Antimicrobial activity against Pseudomonas aeruginosa at 1.25 ug/mL by agar diffusion method; assay type: functional; conditions: read-out: IZ
[33] = system: Bacillus subtilis; assay: Antimicrobial activity against Bacillus subtilis at 2.5 ug/mL by agar diffusion method; assay type: functional; conditions: read-out: IZ
[34] = system: Escherichia coli; assay: Antimicrobial activity against Escherichia coli at 5 ug/mL by agar diffusion method; assay type: functional; conditions: read-out: IZ
[35] = system: Aspergillus fumigatus; assay: Antimicrobial activity against Aspergillus fumigatus at 5 ug/mL by agar diffusion method; assay type: functional; conditions: read-out: IZ
[36] = system: Bacillus subtilis; assay: Antimicrobial activity against Bacillus subtilis at 5 ug/mL by agar diffusion method; assay type: functional; conditions: read-out: IZ
[37] = system: Syncephalastrum racemosum; assay: Antimicrobial activity against Syncephalastrum racemosum by agar diffusion method; assay type: functional; outline: as §1

Sequence of DNA topoisomerase 2-alpha (Mus musculus) (Q01320 whole entry): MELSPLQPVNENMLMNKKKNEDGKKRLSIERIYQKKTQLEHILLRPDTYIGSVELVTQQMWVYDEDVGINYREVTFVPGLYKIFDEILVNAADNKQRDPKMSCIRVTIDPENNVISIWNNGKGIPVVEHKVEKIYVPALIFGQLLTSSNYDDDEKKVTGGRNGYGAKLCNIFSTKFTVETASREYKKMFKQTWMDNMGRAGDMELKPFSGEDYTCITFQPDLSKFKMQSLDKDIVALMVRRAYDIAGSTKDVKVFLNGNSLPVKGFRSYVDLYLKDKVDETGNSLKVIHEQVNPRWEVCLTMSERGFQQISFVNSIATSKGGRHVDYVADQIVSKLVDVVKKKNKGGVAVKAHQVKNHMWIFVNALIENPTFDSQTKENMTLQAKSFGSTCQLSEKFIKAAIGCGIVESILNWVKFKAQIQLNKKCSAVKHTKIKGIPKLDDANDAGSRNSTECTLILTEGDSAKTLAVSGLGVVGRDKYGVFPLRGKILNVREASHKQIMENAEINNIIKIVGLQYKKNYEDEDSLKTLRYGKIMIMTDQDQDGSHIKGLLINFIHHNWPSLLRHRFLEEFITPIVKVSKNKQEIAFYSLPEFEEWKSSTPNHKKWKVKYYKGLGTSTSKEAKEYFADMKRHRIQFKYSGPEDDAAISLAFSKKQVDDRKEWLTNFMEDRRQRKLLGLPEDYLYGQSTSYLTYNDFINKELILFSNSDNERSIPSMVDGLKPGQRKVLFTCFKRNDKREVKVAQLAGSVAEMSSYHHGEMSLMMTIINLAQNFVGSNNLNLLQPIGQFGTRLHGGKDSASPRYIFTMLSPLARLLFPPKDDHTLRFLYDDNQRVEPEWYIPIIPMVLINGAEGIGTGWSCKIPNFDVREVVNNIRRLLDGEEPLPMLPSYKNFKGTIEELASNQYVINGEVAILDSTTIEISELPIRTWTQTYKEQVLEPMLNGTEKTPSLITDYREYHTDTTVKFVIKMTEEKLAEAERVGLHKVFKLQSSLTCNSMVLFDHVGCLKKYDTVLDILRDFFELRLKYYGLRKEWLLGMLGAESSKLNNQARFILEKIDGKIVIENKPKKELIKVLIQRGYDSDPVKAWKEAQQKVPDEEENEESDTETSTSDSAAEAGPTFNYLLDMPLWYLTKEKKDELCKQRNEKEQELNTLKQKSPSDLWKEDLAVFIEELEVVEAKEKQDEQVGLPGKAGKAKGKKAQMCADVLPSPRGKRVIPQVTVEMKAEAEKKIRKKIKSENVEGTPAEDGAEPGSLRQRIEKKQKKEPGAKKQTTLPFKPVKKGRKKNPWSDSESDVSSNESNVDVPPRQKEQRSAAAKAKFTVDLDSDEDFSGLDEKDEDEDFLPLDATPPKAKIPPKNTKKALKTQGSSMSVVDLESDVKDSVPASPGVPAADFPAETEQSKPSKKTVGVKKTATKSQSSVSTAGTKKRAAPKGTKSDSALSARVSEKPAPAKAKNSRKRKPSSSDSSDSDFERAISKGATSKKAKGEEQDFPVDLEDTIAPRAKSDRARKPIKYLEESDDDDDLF

MIC [6]: 1.25 µg/mL (≈ 4.08 µM)
Ratio [16]: 4.33
pIC50 [24]: 4.25
MIC [25]: 0.313 µg/mL (≈ 1.02 µM)
Ratio [26]: 4.3
MIC [27]: 0.625 µg/mL (≈ 2.04 µM)
MIC [28]: 0.625 µg/mL (≈ 2.04 µM)
MIC [29]: 1.25 µg/mL (≈ 4.08 µM)
MIC [30]: 6.12 µg/mL (≈ 20 µM)
MIC [31]: 1.09 µg/mL (≈ 3.56 µM)
MIC [37]: 0.313 µg/mL (≈ 1.02 µM)
Structure (SMILES): CC(=O)c1ccc(N/N=C2\CCCc3ccccc3C2=O)cc1
zone of inhibition at 2.5 µg/mL [1]: 7 mm
zone of inhibition at 1.25 µg/mL [2]: 7 mm
zone of inhibition at 5 µg/mL [3]: 0 mm
zone of inhibition at 2.5 µg/mL [4]: 0 mm
Activity [5]: 81%
zone of inhibition at 5 µg/mL [7]: 17 mm
zone of inhibition at 1.25 µg/mL [8]: 6 mm
zone of inhibition at 1.25 µg/mL [9]: 0 mm
zone of inhibition at 2.5 µg/mL [10]: 11 mm
zone of inhibition at 1.25 µg/mL [11]: 3 mm
zone of inhibition at 1.25 µg/mL [12]: 5 mm
zone of inhibition at 1.25 µg/mL [13]: 4 mm
zone of inhibition at 2.5 µg/mL [14]: 0 mm
zone of inhibition at 5 µg/mL [15]: 15 mm
zone of inhibition at 2.5 µg/mL [17]: 8 mm
zone of inhibition at 5 µg/mL [18]: 16 mm
zone of inhibition at 5 µg/mL [19]: 10 mm
zone of inhibition at 2.5 µg/mL [20]: 6 mm
Activity [21]: Active
zone of inhibition at 1.25 µg/mL [22]: 6 mm
zone of inhibition at 2.5 µg/mL [23]: 9 mm
zone of inhibition at 1.25 µg/mL [32]: 0 mm
zone of inhibition at 2.5 µg/mL [33]: 10 mm
zone of inhibition at 5 µg/mL [34]: 12 mm
zone of inhibition at 5 µg/mL [35]: 20 mm
zone of inhibition at 5 µg/mL [36]: 16 mm
